From PMC3594046 (Bioorganic & medicinal chemistry letters, 2013)

Experiments:
[1] = target: T1, TRβ-LBD / SRC2-2 peptide interaction (Homo sapiens, UniProt P10828); test: Fluorescence polarization; assay type: binding
T1 sequence (P10828 217-461 limits assumed): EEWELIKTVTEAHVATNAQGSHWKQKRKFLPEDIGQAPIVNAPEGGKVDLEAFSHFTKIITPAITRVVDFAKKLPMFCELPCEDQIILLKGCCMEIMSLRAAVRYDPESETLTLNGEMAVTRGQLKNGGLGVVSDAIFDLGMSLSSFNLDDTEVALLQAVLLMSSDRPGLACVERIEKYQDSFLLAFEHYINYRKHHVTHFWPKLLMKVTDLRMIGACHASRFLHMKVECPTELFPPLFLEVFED
Outline: (§1)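 Fluorescence polarization competition assays: TRβ-LBD with Texas Red-labelled SRC2-2 peptide, and VDR with SRC2-3 peptide. Test compounds were 3-fold serially diluted in DMSO from a 10,000 μM top concentration and pin-transferred into the assay solutions. Each run was in triplicate and repeated twice, giving 6 replicates. EC50 is reported as the mean with standard deviation.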

TRα / SRC2-2 interaction = target: T2, TRα / SRC2-2 interaction (Homo sapiens, UniProt P10827); test: FP competition assay, TRα-coactivator; assay type: binding; conditions: in words
T2 sequence (P10827 1-410 isoform P10827-2): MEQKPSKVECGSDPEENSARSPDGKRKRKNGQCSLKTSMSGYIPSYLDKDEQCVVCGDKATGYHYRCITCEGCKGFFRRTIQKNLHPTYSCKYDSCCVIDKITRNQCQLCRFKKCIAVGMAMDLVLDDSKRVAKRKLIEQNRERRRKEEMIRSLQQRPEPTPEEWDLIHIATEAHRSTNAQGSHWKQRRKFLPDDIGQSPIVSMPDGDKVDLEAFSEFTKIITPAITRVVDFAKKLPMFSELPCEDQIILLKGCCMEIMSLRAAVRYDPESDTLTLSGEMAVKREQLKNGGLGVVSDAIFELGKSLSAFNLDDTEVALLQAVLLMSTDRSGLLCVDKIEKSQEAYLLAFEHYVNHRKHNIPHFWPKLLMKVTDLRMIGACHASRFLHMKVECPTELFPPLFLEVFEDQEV

[2] = system: PEPCK gene transcription (TR-responsive) in HepG2 cells; test: RT-PCR of T3-induced PEPCK transcription in HepG2 cells; assay type: cell-based; conditions: HepG2, co-treated with T3 (100 nM) and compound (1 μM and 100 nM), 24 h
Outline: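 HepG2 cells were co-treated for 24 h with T3 (100 nM) and test compound at 1 μM or 100 nM. Controls were a T3 ligand antagonist and a known coactivator antagonist. mRNA was isolated and converted to cDNA, and diluted cDNA was used for real-time PCR of PEPCK. Fold induction was calculated by the ΔΔCt method, with two independent experiments in triplicate and standard errors.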

[3] = target: T3, vitamin D receptor (VDR) / SRC2-3 interaction (Homo sapiens, UniProt P11473); test: FP competition assay, VDR-SRC2-3 interaction; assay type: binding
T3 sequence (P11473 1-427): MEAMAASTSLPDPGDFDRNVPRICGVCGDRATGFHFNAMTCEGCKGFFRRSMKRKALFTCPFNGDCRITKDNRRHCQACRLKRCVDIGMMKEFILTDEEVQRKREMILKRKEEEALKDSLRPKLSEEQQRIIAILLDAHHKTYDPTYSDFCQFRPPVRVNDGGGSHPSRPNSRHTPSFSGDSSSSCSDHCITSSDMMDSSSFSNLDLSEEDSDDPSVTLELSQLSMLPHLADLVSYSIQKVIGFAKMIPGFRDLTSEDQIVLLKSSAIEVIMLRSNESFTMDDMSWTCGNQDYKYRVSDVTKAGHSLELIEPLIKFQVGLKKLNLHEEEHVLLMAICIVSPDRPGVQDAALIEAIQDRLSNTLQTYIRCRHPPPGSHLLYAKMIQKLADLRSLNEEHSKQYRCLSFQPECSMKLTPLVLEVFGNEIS
Outline: as §1

EC50 [1] [µM]	SMILES	further results
3.6	CS(=O)(=O)c1ccc(C(=O)NCC(=O)N(Cc2ccccc2)Cc2ccccc2)cc1[N+](=O)[O-] [3{1,18}]	TRα-COA antagonism compared with TRβ (TRα / SRC2-2 interaction): slightly more potency against TRα; Transcription of the PEPCK gene [2]: inhibited by the MSNBA 3{1,18} in dose-dependent manner
5.8	CN(C(=O)CNC(=O)c1ccc(S(C)(=O)=O)c([N+](=O)[O-])c1)c1ccccc1 [3{1, 11}]	
> 60	CCCN(C(=O)CN(C)C(=O)c1ccc(S(C)(=O)=O)c([N+](=O)[O-])c1)c1ccccc1 [{4,12}]	
> 60	CN(CC(=O)N(Cc1ccccc1)Cc1ccccc1)C(=O)c1ccc(S(C)(=O)=O)c([N+](=O)[O-])c1 [{4, 18}]	

The next lines start with the compound.

SMILES	EC50 [1] [µM]	further results
CS(=O)(=O)c1ccc(C(=O)NCC(=O)NC23CC4CC(CC(C4)C2)C3)cc1[N+](=O)[O-] [3{1,1}]	16	
CCCN(C(=O)CNC(=O)c1ccc(S(C)(=O)=O)c([N+](=O)[O-])c1)c1ccccc1 [3{1,12}]	6.6	
CS(=O)(=O)c1ccc(C(=O)NCC(=O)N(Cc2ccccc2)c2ccccc2)cc1[N+](=O)[O-] [3{1,13}]		TRα-COA antagonism compared with TRβ (TRα / SRC2-2 interaction): slightly more potency against TRα
CS(=O)(=O)c1ccc(C(=O)NCCCC(=O)NC23CC4CC(CC(C4)C2)C3)cc1[N+](=O)[O-] [3{3,1}]	11	
CS(=O)(=O)c1ccc(C(=O)NCCCC(=O)N2CCN(c3ccc(C(F)(F)F)cc3)CC2)cc1[N+](=O)[O-] [3{3,24}]		Activity against TR-SRC interaction ([1]; FP assay, in words): inactive; EC50 [3]: 7 µM
CN(CC(=O)NC12CC3CC(CC(C3)C1)C2)C(=O)c1ccc(S(C)(=O)=O)c([N+](=O)[O-])c1 [3{4,1}]	> 60	
